We go through 26 compounds from ChEMBL document CHEMBL1153925, “Synthesis, characterization and biological activity of ring-substituted 6-benzylamino-9-tetrahydropyran-2-yl and 9-tetrahydrofuran-2-ylpurine derivatives” (Bioorg Med Chem, 2009).

The pIC50 is the IC50 on a negative log10 scale, so that one unit is a factor of ten.

pIC50: −log10 of the molar value.

The test system of one test is BJ. The test is described as follows: Cytotoxicity against human BJ cells after 72 hrs by MTT assay. It counts as ADME, cell-based. (Formazan colour is commonly taken as a measure of viable cells.)
Test [1] relates to Nicotiana tabacum. The test is described as follows: Cytokinin activity in tobacco callus assessed as stimulation of callus growth at 100 uM relative to 6-benzylaminopurine. It is filed as functional. In outline:
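Compounds dissolved in DMSO, diluted with water to 5 × 10^-2 M stock, then diluted in medium to 10^-8 to 10^-4 M. Final DMSO ≤0.2%; solvent control 0.2% DMSO. Readout was cytokinin-dependent tobacco callus growth. Activity is expressed relative to 10^-6 M BAP (=100%) at each compound's optimal concentration. Five replicates per concentration; whole test run at least twice.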

For a further test, the system named is Amaranthus. The test is described as follows: Cytokinin activity in cotyledons assessed as dark induction of betacyanin synthesis at 100 uM relative to 6-benzylaminopurine. It is filed as functional.
In a further test the test system is Triticum aestivum. The test is described as follows: Cytokinin activity in wheat leaf assessed as stimulation of retention of chlorophyll in excised leaves at 0.1 mM relative to 6-benzylaminopurine. It is filed as functional.
A further test relates to K562. The test is described as follows: Cytotoxicity against human K562 cells after 72 hrs by Calcein AM assay. As to conditions: K562, 72 h. It is filed as ADME, cell-based.
A further test relates to MCF7. The test is described as follows: Cytotoxicity against human MCF7 cells after 72 hrs by Calcein AM assay. It counts as ADME, cell-based. As to conditions: MCF7, 72 h.
Test [2] relates to Nicotiana tabacum. The test is described as follows: Cytokinin activity in tobacco callus assessed as stimulation of callus growth at 1 uM relative to 6-benzylaminopurine. It counts as functional.

For the compound `COc1cccc(OC)c1CNc1ncnc2c1ncn2C1CCCCO1` (stereo not drawn), the pIC50 is below 4.00 with BJ, 4.99 in the test with K562 and below 4.00 in the test with MCF7. Also, the Activity with Nicotiana tabacum [1] was 57%; in the test with Amaranthus it was 13%; in the test with Triticum aestivum, 14%.
Turning to `COc1ccccc1CNc1ncnc2c1ncn2C1CCCCO1` (stereo not drawn), the pIC50 is below 4.00 in the test on BJ, 4.01 in the test with K562 and below 4.00 in the test with MCF7. Besides, the Activity came out at 93% with Nicotiana tabacum [2], 84% in the test on Amaranthus and 104% in the test on Triticum aestivum.
Turning to `COc1ccc(CNc2ncnc3c2ncn3C2CCCCO2)c(OC)c1` (stereo not drawn), the pIC50 with BJ, with K562 and with MCF7 was below 4.60 in each case. Also, the Activity in the test on Amaranthus was found to be 9%; in the test with Triticum aestivum it was 25%.
`c1ccc(CNc2ncnc3c2ncn3C2CCCCO2)cc1` (stereo not drawn): the pIC50 in the test with BJ, in the test on K562 and in the test on MCF7 was below 4.00 throughout. Also, the Activity with Nicotiana tabacum [2] amounted to 102%; in the test on Amaranthus it was 114%; in the test on Triticum aestivum, 104%.
For `COc1cccc(CNc2ncnc3c2ncn3C2CCCCO2)c1` (stereo not drawn), the results for the pIC50 in the test with BJ, with K562 and in the test on MCF7 were below 4.00, 4.21 and 4.01, respectively. Besides, the Activity with Nicotiana tabacum [2] was determined as 90%; in the test with Amaranthus, 76%; with Triticum aestivum it was 72%.
`COc1cccc(CNc2ncnc3c2ncn3C2CCCCO2)c1O` (stereo not drawn): the pIC50 with BJ, in the test with K562 and in the test with MCF7 was below 4.00 in each case. The values for the Activity in the test on Nicotiana tabacum [1] and in the test on Amaranthus were 12% and 18%, respectively.
As to `COc1cc(OC)c(OC)cc1CNc1ncnc2c1ncn2C1CCCCO1` (stereo not drawn), the pIC50 with BJ, with K562 and with MCF7 was below 4.00 each time. In addition, the Activity in the test on Nicotiana tabacum [1] is on record as 11%; with Amaranthus, 3%.
In the case of `COc1cc(CNc2ncnc3c2ncn3C2CCCO2)cc(OC)c1` (stereo not drawn), the pIC50 with BJ, with K562 and with MCF7 was below 4.00 each time. Also, the results for the Activity in the test with Nicotiana tabacum [1], with Amaranthus and with Triticum aestivum were 14%, 18% and 8%, respectively.
Regarding `COc1cc(CNc2ncnc3c2ncn3C2CCCO2)ccc1O` (stereo not drawn), the pIC50 in the test with BJ, with K562 and in the test with MCF7 was below 4.00 in each case. Besides, the Activity in the test with Nicotiana tabacum [1] is recorded as 13%; in the test on Amaranthus, 17%; in the test with Triticum aestivum, 4%.
With `COc1ccc(CNc2ncnc3c2ncn3C2CCCO2)c(OC)c1OC` (stereo not drawn), the pIC50 with BJ, with K562 and with MCF7 was below 4.00 throughout. In addition, the Activity with Nicotiana tabacum [1] worked out at 7%; with Amaranthus, 15%; with Triticum aestivum, 9%.
Take `COc1cc(OC)c(OC)cc1CNc1ncnc2c1ncn2C1CCCO1` (stereo not drawn): the pIC50 with BJ, in the test with K562 and in the test with MCF7 was below 4.00 in each case. Moreover, the Activity with Nicotiana tabacum [1] was 14%; in the test on Amaranthus, 14%; with Triticum aestivum, 9%.
Turning to `COc1cc(CNc2ncnc3c2ncn3C2CCCO2)cc(OC)c1OC` (stereo not drawn), the pIC50 in the test with BJ, with K562 and in the test with MCF7 was below 4.00 each time. In addition, the figures for the Activity with Nicotiana tabacum [1], in the test on Amaranthus and in the test on Triticum aestivum were 4%, 17% and 10%, respectively.
With `COc1cc(CNc2ncnc3c2ncn3C2CCCCO2)cc(OC)c1` (stereo not drawn), the pIC50 in the test on BJ, with K562 and in the test with MCF7 was below 4.00 each time. Further, the Activity is reported as 9% in the test with Amaranthus and 7% with Triticum aestivum.
Regarding `Oc1cccc(CNc2ncnc3c2ncn3C2CCCCO2)c1O` (stereo not drawn), the pIC50 in the test on BJ is 4.20; with K562 it was 4.04; in the test with MCF7, below 4.00. Further, the Activity with Nicotiana tabacum [1] amounted to 3.2%; in the test on Amaranthus, 8%.
In the case of `COc1cc(CNc2ncnc3c2ncn3C2CCCCO2)cc(OC)c1OC` (stereo not drawn), the negative logarithm of the IC50 (pIC50) with BJ, with K562 and in the test with MCF7 was below 4.00 throughout. Besides, the Activity in the test with Nicotiana tabacum [1] came to 17%; in the test on Amaranthus, 19%; in the test with Triticum aestivum, 7%.
With `c1ccc(CNc2ncnc3c2ncn3C2CCCO2)cc1` (stereo not drawn), the pIC50 in the test with BJ, in the test with K562 and in the test with MCF7 was below 4.00 in each case. The results for the Activity with Nicotiana tabacum [2], with Amaranthus and in the test on Triticum aestivum were 95%, 109% and 107%, respectively.
As for `COc1cccc(CNc2ncnc3c2ncn3C2CCCO2)c1` (stereo not drawn), the pIC50 with BJ, in the test on K562 and with MCF7 was below 4.00 in each case. The Activity with Nicotiana tabacum [2] was found to be 96%; in the test with Amaranthus, 123%; in the test with Triticum aestivum, 82%.
As to `COc1ccc(CNc2ncnc3c2ncn3C2CCCO2)cc1` (stereo not drawn), the pIC50 in the test with BJ, in the test with K562 and in the test with MCF7 was below 4.00 in each case. In addition, the results for the Activity in the test on Nicotiana tabacum [2], in the test on Amaranthus and in the test with Triticum aestivum were 7%, 25% and 16%, respectively.
On to `COc1ccc(CNc2ncnc3c2ncn3C2CCCO2)cc1OC` (stereo not drawn), for which the negative-log IC50 (pIC50) in the test with BJ, in the test on K562 and with MCF7 was below 4.00 throughout. In addition, the Activity with Nicotiana tabacum [2] stood at 3%; in the test with Amaranthus, 5%; with Triticum aestivum, 7%.
As for `COc1cc(CNc2ncnc3c2ncn3C2CCCCO2)ccc1O` (stereo not drawn), the pIC50 in the test on BJ, with K562 and in the test on MCF7 was below 4.00 each time. Besides, the Activity with Nicotiana tabacum [1] is listed as 8.7%; in the test on Amaranthus, 26%; in the test with Triticum aestivum, 7%.
With `COc1cc(OC)c(CNc2ncnc3c2ncn3C2CCCCO2)c(OC)c1` (stereo not drawn), the negative logarithm of the IC50 (pIC50) in the test with BJ, with K562 and in the test on MCF7 was below 4.30 each time. Besides, the Activity was 2% with Nicotiana tabacum [1], 14% with Amaranthus and 3% in the test with Triticum aestivum.
For the compound `COc1ccc(CNc2ncnc3c2ncn3C2CCCCO2)cc1OC` (stereo not drawn), the pIC50 in the test with BJ, with K562 and with MCF7 was below 4.00 each time. For the same compound, the Activity with Amaranthus and in the test with Triticum aestivum was 8% each time.
With `COc1ccc(CNc2ncnc3c2ncn3C2CCCCO2)c(OC)c1OC` (stereo not drawn), the pIC50 in the test with BJ, with K562 and in the test on MCF7 was below 4.43 each time. Moreover, the values for the Activity in the test on Amaranthus and in the test with Triticum aestivum were 4% and 7%, respectively.
Take `Oc1ccccc1CNc1ncnc2c1ncn2C1CCCO1` (stereo not drawn): the pIC50 with BJ, with K562 and in the test on MCF7 was below 4.00 in each case. Moreover, the Activity in the test on Nicotiana tabacum [1] amounted to 58%; in the test with Amaranthus, 41%; in the test on Triticum aestivum it was 25%.
For the compound `COc1ccc(CNc2ncnc3c2ncn3C2CCCCO2)cc1` (stereo not drawn), the pIC50 in the test with BJ, in the test on K562 and with MCF7 was below 4.00 each time. Also, the Activity is listed as 10% in the test with Nicotiana tabacum [2] and 18% in the test with Amaranthus.
As for `COc1ccc(CNc2ncnc3c2ncn3C2CCCO2)c(OC)c1` (stereo not drawn), the pIC50 in the test with BJ, with K562 and with MCF7 was below 4.00 each time. Besides, the Activity in the test with Nicotiana tabacum [2] stood at 3%; in the test with Amaranthus, 14%; with Triticum aestivum, 18%.
